Assay outcomes: PubChem, several laboratories
Yeast lifespan up – extends the lifespan of yeast | AID 775 | inhibition of the nicotinamide effect, % at 10 µM | 130,000 compounds, 0.68% hits | S. cerevisiae growth with nicotinamide, OD615; deaD strain in restrictive glucose medium;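 active means inhibition above a set limit, placed 3 SD over the median of all compounds, cut at about 26% in these data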;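 further: 0% = nicotinamide-treated wells and 100% = cells grown without nicotinamide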
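Buffer or medium: CSMM-D glucose medium, restrictive; test system: modified budding yeast, DeaD strain; compound: single dose 10 µM compound, 0.25% DMSO; schedule: culture preincubation 4 h, compound exposure 48 h, both 30 °C; detection: optical density (absorbance) at 615 nm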
RAM network inh – yeast RAM network inhibition. AID 868. S. cerevisiae dse1pr::URA3 reporter, 5-FOA growth OD615, 2 d; analog-sensitive cbk1-as2 kinase mutant strain. 190,000 compounds, 1.8% hits. inhibition, % at 50 µM;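 active means inhibition above a set limit, 3 SD over mean compound inhibition, cut at about 8.4% in these data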;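 further: 0% = DMSO-only wells with no growth and 100% = 10 µM 1-NA-PP1 full growth; inhibition rescues growth on 5-FOA so higher OD means more RAM inhibition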
Yeast growth inh – yeast BB579 growth reduction in restrictive medium. S. cerevisiae BB579 growth, OD615, 48 h. inhibition, % at 10 µM. 140,000 compounds, 0.51% hits;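 active means inhibition above a set limit, 3 SD over the mean compound inhibition, cut at about 44% in these data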
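Detection: OD615 turbidity measurement; Material: Saccharomyces cerevisiae DeaD strain BB579, replicative lifespan model yeast; Timing: 48 h exposure, 30 °C; Doses: single 10 µM dose; Medium: CSMM-D restrictive synthetic medium containing dextrose (glucose); Controls: amphotericin B at 10 µg/mL as positive control.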
Measles CPE – protection of cells from measles virus. 140,000 compounds, 1.5% hits. AID 841. Measles virus-infected cells, CPE protection, absorbance. protection (pct of control), % at 4 µM; in the data active means protection mostly above about 24%, no sharp cut-off; inactive means mostly below about 26%
WT yeast gro inh – growth inhibition of WT yeast, mitochondrial fusion screen; mitochondrial fusion phenotypic screen, WT strain; inhibition, % at 10 µM; 190,000 compounds, 2.1% hits; AID 1362; in the data active means inhibition above about 58%; tested in S. cerevisiae
DAT uptake mod – human DAT dopamine uptake with cocaine, either direction. 110,000 compounds, 1.3% hits. LLC-PK1 hDAT cells, [14C]-dopamine uptake with cocaine IC80; actives deviate in either direction. Q01959. B-score at 10 µM;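 active means Z score or B-score, a plate-position-corrected score, falls beyond the plate's 99.7% confidence bounds, in either direction; inactive means both scores lie inside the 99.7% bounds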;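 further: scored against the spread of the other compound wells on the same plate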
Target sequence (Q01959 whole entry, looked up): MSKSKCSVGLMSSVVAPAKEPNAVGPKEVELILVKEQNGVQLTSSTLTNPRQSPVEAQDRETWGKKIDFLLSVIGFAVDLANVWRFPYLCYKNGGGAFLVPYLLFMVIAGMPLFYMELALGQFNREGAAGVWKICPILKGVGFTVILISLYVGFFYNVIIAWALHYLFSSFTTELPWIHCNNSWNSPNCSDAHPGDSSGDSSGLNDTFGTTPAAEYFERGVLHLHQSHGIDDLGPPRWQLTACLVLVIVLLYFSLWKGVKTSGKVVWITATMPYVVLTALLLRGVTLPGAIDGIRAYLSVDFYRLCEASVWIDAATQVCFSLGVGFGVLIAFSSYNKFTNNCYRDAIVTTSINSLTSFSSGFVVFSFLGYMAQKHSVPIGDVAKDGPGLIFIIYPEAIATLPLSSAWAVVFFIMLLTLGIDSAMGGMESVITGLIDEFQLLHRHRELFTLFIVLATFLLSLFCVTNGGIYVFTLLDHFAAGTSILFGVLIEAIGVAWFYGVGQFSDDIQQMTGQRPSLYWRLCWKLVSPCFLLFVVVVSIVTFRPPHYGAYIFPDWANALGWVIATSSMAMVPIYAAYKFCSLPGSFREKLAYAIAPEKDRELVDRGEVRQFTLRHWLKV
* = called active by the depositor; . = no result given. Sampled rows, rich in hits. Any-hit rate of the full collection: about 6.1%.

SMILES	Yeast lifespan up	RAM network inh	Yeast growth inh	Measles CPE	WT yeast gro inh	DAT uptake mod
COc1ccc(CN2C(=O)NC3(CCCCCC3)C2=O)cc1F	.	0	-36	5	-4	1.6
COc1ccccc1N1CCN(/N=C/c2c(C)nn(-c3ccccc3)c2C)CC1	-4	1	-23	2	-7	0.029
COCCNC(=S)Nc1ccc(N2CCCCC2)cc1	.	-1	.	.	2	.
COC(=O)/C(=C1/Oc2cc3c(cc2S1)OCO3)C(F)(F)F	37*	3	-58	7	-8	0.42
CC(C)CC(=O)Nc1cccc(-c2csc(-c3ccccc3)n2)c1	-14	10*	-56	0	47	0.87
COC(=O)c1c(O)c2ccccc2[nH]c1=O	41*	0	-24	8	-4	-1.2
Fc1ccc2c(c1)/C(=N/Nc1ccccn1)CCS2	.	0	.	.	68*	.
CCOC(=O)c1[nH]c(C)c(C(=O)N2CCN(C(=O)OCC)CC2)c1CC	-4	2	-8	14	13	-1.1
COc1cc(NC(=S)Nc2ccccn2)cc(OC)c1	-7	0	-21	5	16	.
Cc1[nH]n(C2=NCCS2)c(=O)c1N=Nc1cccc(C(F)(F)F)c1	.	3	.	.	84*	.
CCC(CC)C1=NN2C(=N)/C(=C\c3cc(C)n(-c4cccc(C)c4)c3C)C(=O)N=C2S1	4	3	0	4	6	.
O=S(=O)(O)c1ccc(N2N=C(c3ccccc3)CC2c2ccccc2)cc1 (stereo unspecified)	.	3	.	.	-10	.
CCC(C)NC(=O)c1c(N)n(/N=C/c2cccnc2)c2nc3ccccc3nc12 (stereo unspecified)	-16	6	-57	5	14	0.13
O=c1c2ccccc2c(C=Nc2cccc(S(=O)(=O)NCc3ccco3)c2)c(O)n1-c1ccc(Cl)cn1	2	8.6*	-36	6	-11	.
CC1=C(C(=O)OCc2ccccc2)C(c2ccccc2)NC(=O)N1CCCCCC(=O)O (stereo unspecified)	10	10*	-50	4	-6	0.47
COC(=O)C1=C(C)NC(=S)N(C(C)=O)C1c1ccc(OC)c(OC)c1 (stereo unspecified)	6	1	-26	3	-6	.
COc1ccc(NS(=O)(=O)c2cc(NC(=O)c3cnccn3)ccc2OC)cc1Br	.	1	.	.	-10	.
O=C(c1cccc(Br)c1)N1CCN(C(=O)N2CCOCC2)CC1	.	2	-11	0	1	-0.17
CC1CC(=O)Nc2ccccc2N1S(=O)(=O)c1cccc(Cl)c1 (stereo unspecified)	-5	0	-28	39*	-2	.
Clc1ccc2ncc(-c3nnnn3-c3ccccc3)c(-c3ccccc3)c2c1	0	4	3	3	70*	0.014
CCN(CC)C(=O)CSc1nc(-c2cccs2)cc(-c2cccs2)c1C#N	.	8.4*	-29	5	-17	1.3
CCCCNC(=S)Nc1ccc(Oc2ccccc2)cc1	.	2	.	.	65*	.
CC(C)NC(=O)Cn1cc(C(=O)COc2ccccc2)c2ccccc21	.	5	.	.	5	.
CCc1nnc(NC(=O)CSc2nc(-c3ccccc3)nc3ccccc23)s1	-1	1	-7	13	-14	.
COc1ccc(CN(CC2CCC(C(=O)O)CC2)C(=S)Nc2ccc(C)c(Cl)c2)cc1 (stereo unspecified)	.	2	.	.	24	.
SMILES	Yeast lifespan up	RAM network inh	Yeast growth inh	Measles CPE	WT yeast gro inh	DAT uptake mod
CCOC(=O)N1CCN(C(=O)CNS(=O)(=O)c2cccs2)CC1	-12	1	-30	17	-5	-0.36
Cc1ccc2nc(Nc3ccccc3)c(/C=N/O)c(=O)n2c1	27*	1	-23	1	-22	0.36
Cc1cc(C(=O)CN2C(=O)NC3(CCCC3)C2=O)c(C)n1-c1ccc2c(c1)OCO2	4	1	14	12	2	.
COCCNC(=S)N1CCC(NC(=O)c2ccco2)CC1	.	-1	.	.	-2	.
Fc1ccc(C(c2ccc(F)cc2)N2CCN(C/C=C/c3ccccc3)CC2)cc1	3	-1	-38	36	82*	-0.53
CC(=O)Nc1nc2ccccc2n1CCN1CCOCC1	.	1	-3	20	-3	-1.2
CCOc1ccccc1C(=O)Nc1ccccc1-c1ccccc1	-3	9.6*	-25	7	75*	.
Cc1ccccc1OCCNc1cc(N2CC(C)NC(C)C2)ccc1[N+](=O)[O-] (stereo unspecified)	.	0	.	.	87*	-1.7
